SENP1 FRET inh = inhibitors of human SENP1 SUMO protease catalytic domain. actives 0.21% (n = 360,000). recombinant SENP1 catalytic domain, CyPet-SUMO1-YPet FRET cleavage. inhibition, % at 10 µM;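 active = inhibition at least 30% at 10 µM, raw YFP signal under a set limit, fluorescence ratio 0.5 to 1.5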;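 note: 0% = enzyme with DMSO and 100% = no enzyme wells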
Target sequence (Q9P0U3 419-644 limits assumed): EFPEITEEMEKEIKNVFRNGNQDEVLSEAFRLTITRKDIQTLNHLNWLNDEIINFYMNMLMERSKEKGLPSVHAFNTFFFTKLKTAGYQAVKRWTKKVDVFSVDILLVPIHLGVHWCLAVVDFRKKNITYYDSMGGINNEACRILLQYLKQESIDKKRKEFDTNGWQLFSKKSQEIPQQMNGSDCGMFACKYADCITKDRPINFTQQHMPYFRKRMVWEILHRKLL
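System: Recombinant human SENP1 catalytic domain, His6-tagged | Incubation: Enzyme reaction for 50 min at room temperature, dark | Medium: Tris pH 8 with BME, BSA, NP40 and catalase | Also added: 25 nM SUMO1 FRET substrate | Compound: 10 µM single point, 0.5% DMSO | Measured by: FRET fluorescence in CFP and YFP emission channels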
CSN inh = blocks human CSN-mediated cullin deneddylation; Q92905; Purified CSN, SCF-Nedd8-OG deneddylation, fluorescence polarization; inhibition, % at 12.5 µM; actives 0.38% (n = 360,000); AID 651999;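 active = pattern-corrected inhibition above about 35%, with an unprinted fluorescence ratio check between 0.5 and 1.5, limit read from the data, passing the limit was not always enough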;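 note: 0% = enzyme with substrate and 100% = substrate without enzyme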
Target sequence (Q92905 whole entry, looked up, one chain of several): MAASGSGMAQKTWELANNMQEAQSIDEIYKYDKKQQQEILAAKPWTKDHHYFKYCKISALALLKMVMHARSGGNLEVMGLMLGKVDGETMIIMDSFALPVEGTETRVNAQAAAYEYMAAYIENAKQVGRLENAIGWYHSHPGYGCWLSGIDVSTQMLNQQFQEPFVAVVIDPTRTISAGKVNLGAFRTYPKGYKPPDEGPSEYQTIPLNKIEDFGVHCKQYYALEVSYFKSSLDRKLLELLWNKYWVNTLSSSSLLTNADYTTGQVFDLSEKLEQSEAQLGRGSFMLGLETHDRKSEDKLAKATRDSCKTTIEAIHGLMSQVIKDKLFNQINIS
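Test system: Human Csn5 produced in HEK293T cells | Compound: 12.5 µM single point | Times: 90 min, room temperature | Signal: Fluorescence polarization readout | Read-out basis: % inhibition of substrate cleavage by Csn5 | Controls: no-enzyme wells high, enzyme-with-substrate wells low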
TPT1 inh = inhibitors of Candida albicans tRNA 2'-phosphotransferase TPT1; recombinant caTPT1, FP RNA substrate dephosphorylation; inhibition, % at 5 µM; actives 0.81% (n = 300,000);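 active = inhibition above the mean of all tested compounds plus 3 SD, set per screening campaign, cut at about 24% in these data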;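 note: plate controls were DMSO alone for no effect and ferristatin control at 100 nM for full effect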
Rpn11 inh = Rpn11 (human) deubiquitinase inhibition. O00487. AID 588493. actives 0.59% (n = 360,000). human 26S proteasome, Ub4-pepOG fluorescence polarization; 20S core pre-blocked with epoxomicin. inhibition, % at 20 µM;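 active = inhibition at 20 µM, scaled to each plate's controls, above about 33%, limit read from the data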
HNF4A DNA FP = change in binding of human HNF4 alpha to DNA | HNF4a-FITC DNA binding, fluorescence polarization, 1 h | activity change, % at 10 µM | actives 0.3% (n = 360,000) | AID 1224865; in the data active = activity change above about 30%, passing the limit was not always enough
caTPT1 confirm = confirmation of Candida albicans TPT1 inhibitors | inhibition, % at 5 µM | shares compounds with TPT1 inh | actives 74% (n = 2,400) | recombinant caTPT1, fluorescence polarization, RNase T1 coupled;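 active = inhibition above the primary screen limit, the mean inhibition of all tested compounds plus 3 SD, cut at about 25% in these data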
RNase T1 inh = RNase T1 inhibition in TPT1 counter-screen; AID 2153; shares compounds with TPT1 inh; actives 83% (n = 2,400); inhibition, % at 5 µM; RNase T1 cleavage, fluorescence polarization, 1536-well;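 active = inhibition above the solvent-only control well mean plus 3 SD, limit set per screening run, cut at about 23% in these data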;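 note: plate controls were DMSO wells with enzyme for no effect and wells without RNase T1 for full effect; inhibitors block cleavage so intact labeled substrate keeps polarization high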
Target sequence (P00651 whole entry, looked up): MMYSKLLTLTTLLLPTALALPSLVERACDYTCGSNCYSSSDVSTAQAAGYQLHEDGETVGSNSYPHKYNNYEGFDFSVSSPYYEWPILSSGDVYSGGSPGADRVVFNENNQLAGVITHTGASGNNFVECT
* hit, by the source's call; nt = not tested or not shown. In the library only some 1.6% were active in any assay of this set; here they are far more common.

SMILES | SENP1 FRET inh | CSN inh | TPT1 inh | Rpn11 inh | HNF4A DNA FP | caTPT1 confirm | RNase T1 inh
N#Cc1c(-c2ccco2)cc(-c2ccccn2)nc1N | -17 | 25 | 28* | 12 | 2 | 15 | 18
O=C(O)c1cccc2c1C(=O)c1ccc(N3CCN(Cc4ccc5c(c4)OCO5)CC3)cc1S2(=O)=O | 53 | 4 | nt | 15 | 6 | nt | nt
O=C1CSC(=S)N1/N=C/c1ccc(O)c(O)c1O | 12 | 54 | 11 | nt | -25 | nt | nt
CC(C)(C)C(=O)Nc1sc2c(c1C#N)CCCCC2 | -2 | -5 | -2 | -5 | 2 | nt | nt
COc1ccc(N2CC(C(=O)OC(C)C(=O)c3ccccc3)CC2=O)cc1 (centres undefined) | 3 | 1 | -3 | -3 | -6 | nt | nt
O=C(CC1Nc2ccccc2NC1=O)c1ccccc1 (centres undefined) | nt | nt | 73* | nt | nt | 62* | 73*
CCC1(CC)NC(=O)N(CC(=O)Nc2sc3c(c2C(N)=O)CCC3)C1=O | -23 | 41* | 28* | 20 | 3 | 37* | 48*
CC(C)(C)CC(=O)Nc1nn[nH]n1 | 4 | -6 | 27* | -2 | 1 | 6 | 10
Cc1ccccc1C(=O)N1CCN(c2ccc(NC(=O)c3cccnc3Cl)cc2)CC1 | 2 | 8 | 94* | -19 | 4 | 5 | 5
Cc1cc2c(cc1C)-n1nnnc1C(N1CCN(c3ccccn3)CC1)C(c1ccc3c(c1)OCO3)=N2 (centres undefined) | -5 | -6 | nt | nt | 1 | nt | nt
CCOc1ccccc1NC(=O)CC1Nc2ccccc2NC1=O (centres undefined) | -50 | 0 | 1 | 8 | 1 | nt | nt
O=C(CCCCO)CCCCCCCC[C@H]1N[C@H](CO)[C@H](O)[C@@H]1O[C@@H]1O[C@H](CO)[C@@H](O)[C@H](O)[C@H]1O | 2 | -5 | 0 | 3 | 3 | nt | nt
O=C(CCN1C(=O)/C(=C\c2ccccc2)SC1=S)Nc1ccc(C(=O)O)cc1 | 1 | 3 | 2 | 1 | 5 | nt | nt
COCC(=O)Nc1ccc([N+](=O)[O-])cc1OC | 1 | -2 | -1 | -1 | 5 | nt | nt
Cc1ccc(O)c(NC(=O)c2noc3c2CCCCC3)c1 | 0 | 2 | 25* | -4 | -13 | 0 | 4
O=C1CC(N2CCN(S(=O)(=O)c3ccc(Cl)cc3)CC2)C(=O)N1CCc1ccccc1 (centres undefined) | 4 | -3 | -1 | -2 | -1 | nt | nt
O=C(COC(=O)C1CC2C=CC1C2)NCc1ccc(F)cc1 (centres undefined) | 2 | 5 | -5 | -4 | -4 | nt | nt
CCN(C(=O)COC(=O)/C=C/c1nc2ccccc2s1)c1c(N)n(Cc2ccccc2)c(=O)[nH]c1=O | -20 | -1 | nt | 0 | 1 | nt | nt
Cc1cc(SCC(=O)NCC2CCCO2)nc2ccccc12 (centres undefined) | 57* | 22 | 30* | nt | 16 | 55* | 67*
COc1cccc(/C=N/Nc2ncnc3c2[nH]c2ccc(C)cc23)c1OC | -10 | 68* | 3 | 4 | 52* | nt | nt
C[C@H]1CN([C@@H](C)CO)C(=O)CCCn2nncc2CO[C@@H]1CN(C)S(=O)(=O)c1ccc(-c2ccccc2)cc1 | 1 | -3 | nt | -3 | 0 | nt | nt
Cc1ccc(S(=O)(=O)c2c(N)n(Cc3ccco3)c3nc4ccccc4nc23)cc1 | -24 | -13 | 27* | 4 | -12 | 18 | 29*
CCOC(=O)C1=CCN(S(=O)(=O)c2ccccc2)C1c1ccc(C)cc1 (centres undefined) | 2 | -2 | nt | -3 | -7 | nt | nt
N#CC1=C(N)SC(N)=C(C#N)C1c1c(Cl)cccc1Cl | -17 | 78 | 47* | nt | 77 | 22 | 28*
COc1cc([N+](=O)[O-])ccc1NC(=O)CN(C)C | 2 | 3 | 26* | 3 | -4 | 2 | 8
SMILES | SENP1 FRET inh | CSN inh | TPT1 inh | Rpn11 inh | HNF4A DNA FP | caTPT1 confirm | RNase T1 inh
COc1cccc(NC(=O)Cn2c3ccc(F)cc3c3nc4n(c(=O)c32)CCCS4)c1 | 2 | -3 | -2 | 3 | 3 | nt | nt
N#CC1=C(N)Oc2cc(N)ccc2C1c1ccc(F)cc1F (centres undefined) | -37 | 58 | 42* | nt | 37 | 33* | 44*
COCc1ccc(C(=O)N(C)C2CCCN(Cc3ccccc3F)C2)o1 (centres undefined) | -1 | -4 | -3 | 0 | 0 | nt | nt
O=[N+]([O-])c1ccc(-c2ccc(/C=N/Nc3nc(NCc4ccccc4)nc(N4CCOCC4)n3)o2)cc1 | -31 | 25 | 87* | nt | 36 | 89* | 93*
Cc1cc(C(=O)NNC(=S)NC2CCCCC2)cs1 | 2 | -5 | 0 | -5 | 4 | nt | nt
O=C1N=C(N2C=CC(=C3C=CNC=C3)C=C2)/C(=C/N=NC(=O)c2ccccc2)S1 | 8 | 8 | 0 | -4 | -6 | nt | nt
Cc1ccc(NS(=O)(=O)c2ccc(Cl)c(NC(=S)NC(=O)C3CCCCC3)c2)cc1Cl | 1 | -6 | 0 | 1 | -1 | nt | nt
O=C(c1ccccn1)N1CCN(S(=O)(=O)c2ccccc2)CC1 | 0 | -9 | 1 | -5 | -1 | nt | nt
COc1ccc(-c2cc(C(=O)Nc3cc(C)ccc3O)no2)cc1 | -1 | -2 | 2 | -6 | 2 | nt | nt
Cc1nc2c3cc(F)ccc3n(Cc3ccc(F)cc3)c2s1 | -21 | 6 | 1 | -1 | -3 | nt | nt
COc1ccc(C(=O)CC(C(=O)O)c2ccc(OC)c(OC)c2)cc1OC (centres undefined) | -2 | 0 | nt | 2 | -2 | nt | nt
CCOc1ccc(CCNC(=O)CCC(=O)c2cccs2)cc1OCC | -1 | -3 | nt | -4 | 3 | nt | nt
O=C(N/N=C/c1sc2ccccc2c1O)c1cccc2ccccc12 | -5 | 83 | 136* | nt | 75* | 143* | 134*
Cc1ccc(C2C(C#N)=C(N)SC(N)=C2C#N)o1 | nt | nt | 66* | nt | nt | 34* | 46*
COc1cc(C(=O)NCCOc2cc(C)cc(C)c2)cc(OC)c1OC | -1 | 7 | 3 | -1 | 2 | nt | nt
CCN1/C(=C/c2cc[n+](CCCS(=O)(=O)[O-])c3ccccc23)Sc2ccccc21 | 3 | 14 | 48* | 22 | 28 | 37* | 52*
C=C1C(=O)C23CCC4C(C)(C(=O)OC)CCCC4(C)C2CCC1(O)C3 (centres undefined) | 2 | 3 | nt | 0 | -5 | nt | nt
Nc1nnnn1/N=C/c1ccccc1OCc1ccc(Cl)cc1Cl | 1 | 4 | -4 | 14 | -1 | nt | nt
O=C(Nc1cccc2[nH]c([C@H]3C[C@H](O)[C@@H](CO)O3)nc12)NC(c1ccccc1)c1ccccc1 | 4 | -4 | nt | -4 | -1 | nt | nt
CC[C@H](C)/C=C(C)/C=C/C1=CC2=CC(=O)[C@]3(C)OC(=O)[C@@H](C(C)=O)[C@@H]3C2=CO1 | -23 | 12 | 27* | 30 | 4 | 29* | 40*

Screening results: PubChem, several laboratories
